Bioassay records: PubChem, several laboratories
Rows were chosen to be rich in hits. Some 4.3% of all compounds tested hit in one or more screens of this group.
SUMO HTRF inh – inhibitors of human SUMOylation (UBC9). P63279. HTRF SUMOylation assay, SAE1/SAE2 + UBC9, in vitro. inhibition, % at 35 µM. 290,000 compounds, 0.36% hits. AID 2006; in the data active means inhibition above about 50%, passing the limit was not always enough; inconclusive means no clear call, values can overlap the other calls
Target sequence (P63279 whole entry, looked up): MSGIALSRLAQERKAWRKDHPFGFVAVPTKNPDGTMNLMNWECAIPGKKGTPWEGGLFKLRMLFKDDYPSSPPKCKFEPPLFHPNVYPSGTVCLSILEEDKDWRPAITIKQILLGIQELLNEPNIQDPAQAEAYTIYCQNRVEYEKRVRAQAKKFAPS
UBC13 inh – human UBC13 polyubiquitination inhibition. P61088. UBC13 polyubiquitin chain formation, TR-FRET. inhibition, % at 20 µM. 330,000 compounds, 0.47% hits. AID 485273; in the data active means inhibition above about 45%, passing the limit was not always enough; inconclusive means no clear call, values can overlap the other calls
RBBP9 inhibitor – human RBBP9 hydrolase inhibition. inhibition, % at 7.94 µM. AID 1515. recombinant RBBP9, FP-Rh probe fluorescence polarization. 220,000 compounds, 0.2% hits. O75884;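 active means inhibition above the campaign mean of all tested compounds plus 3 SD, cut at about 14% in these data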;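 further: plate controls were DMSO wells with RBBP9 for no effect and wells lacking RBBP9 protein for full effect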
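Measured by – fluorescence polarization · Test system – RBBP9 protein · Input – 2.5 µM RBBP9 dispensing solution, before mixing · Measure – percent inhibition from mP, scaled between DMSO and no-protein wells · Benchmarks – DMSO-treated enzyme wells and wells lacking RBBP9 · Times – preincubation 30 min plus labeling 45 min at 25 °C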
PREPL inhibitor – human PREPL enzyme inhibition; AID 2751; inhibition, % at 5.96 µM; Q4J6C6; 320,000 compounds, 0.68% hits; recombinant PREPL, fluorescence polarization activity-based probe; in the data active means inhibition above about 43%;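 further: 0% = enzyme with DMSO and 100% = wells lacking enzyme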
Rin1 Abl inh – human Rin1-Abl interaction inhibition. P00519+Q13671. TR-FRET Rin1/Abl binding, biochemical. inhibition, % at 7.35 µM. 360,000 compounds, 0.4% hits. AID 588664; in the data active means inhibition above about 5%, passing the limit was not always enough
ALR inh – human ALR oxidase inhibition via reduced H2O2. P55789. purified ALR, DTT oxidation, H2O2 HRP-luminol luminescence. inhibition, % (no concentration beside the values). 290,000 compounds, 3.8% hits. AID 485317;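 active means mean replicate inhibition above about 79%, with every replicate also reaching it, limit read from the data; inconclusive means only one of the two criteria met; inactive means mean below limit and not every replicate reaching it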
Target sequence (P55789 whole entry, looked up): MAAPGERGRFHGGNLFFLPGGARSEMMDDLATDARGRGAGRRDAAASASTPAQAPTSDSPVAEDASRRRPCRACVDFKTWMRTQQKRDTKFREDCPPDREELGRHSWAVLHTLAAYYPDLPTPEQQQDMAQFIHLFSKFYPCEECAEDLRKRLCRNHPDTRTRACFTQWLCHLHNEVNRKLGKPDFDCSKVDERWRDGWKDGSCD
Numbers without * were called inactive; ? = inconclusive; · = no result shown.

SMILES | SUMO HTRF inh | UBC13 inh | RBBP9 inhibitor | PREPL inhibitor | Rin1 Abl inh | ALR inh
NC(=O)c1ccc(NC(=O)CSc2nncn2-c2ccccc2)cc1 | -1.7 | -2.7 | · | -4.5 | 0.0 | -2.9
Cc1nnc(SCC(=O)Nc2ccc(S(N)(=O)=O)cc2)n(N)c1=O | · | 18.9 | · | 4.2 | 4.1 | 98.9*
Cc1ccc(S(=O)(=O)NNC(=O)c2ccc(O)cc2)cc1 | 0.2 | -4.0 | -12.0 | -2.1 | -0.8 | 96.9*
CC(C)(C)OC(=O)N1CCC2(CC1)C(C#N)=C(N)OC1=C2C(=O)CCC1 | 19.0 | 1.9 | 3.4 | 0.2 | -0.3 | ·
Cc1ccccc1S(=O)(=O)NC(=O)C1(C)CCN1C(=O)c1ccccc1CCc1ccccc1 (centres undefined) | · | · | · | · | -2.0 | ·
COc1ccc(F)cc1S(=O)(=O)Nc1cccc(C(=O)O)c1 | -5.0 | -3.7 | -7.1 | 5.9 | 0.2 | -19.0
COc1cccc(-c2nc(CS(=O)(=O)CC(=O)NCc3ccc4c(c3)OCO4)c(C)o2)c1 | 12.7 | -3.5 | · | -6.6 | 0.9 | 95.4*
NC(=O)c1c(NC(=O)c2cccs2)sc2c1CCCCCC2 | 40.5 | 7.5 | -10.0 | -2.4 | 2.7 | -8.9
COc1ccc(Br)cc1CNC(=O)Nc1cccs1 | 10.5 | 7.9 | -5.7 | 6.1 | -4.9 | 0.4
COCCCn1c(-c2ccc(Cl)cc2)n[nH]c1=S | -6.6 | 6.0 | -5.3 | 0.6 | -2.0 | 94.8*
Cn1cccc1/C=N/NC(=O)CNc1ccc2ccccc2c1 | 3.4 | 6.7 | -3.3 | 38.4 | 1.9 | ·
Nc1ccc(C(=O)Nc2cccc(N)c2)cc1 | 11.2 | · | 4.8 | · | 1.0 | 99.0*
Fc1ccc(N/N=C(/c2ccccc2)c2ccccn2)cc1 | 4.9 | 6.5 | -2.6 | 4.1 | -4.7 | 98.7*
CCn1cc(CN2CCC(n3nccc3NC(=O)c3cccc(F)c3)CC2)cn1 | 7.6 | 2.9 | · | 1.6 | 2.5 | -14.9
COc1cc(C(=O)O)c2c(c1C)OC(=O)c1c(C)cc(O)c(C=O)c1O2 | · | 5.4 | · | 4.8 | -1.4 | 98.6*
Cc1occc1-c1nnc(SCC(=O)c2ccc(F)cc2)o1 | 9.4 | 2.0 | -7.1 | 17.1 | -6.0 | 96.6*
CCOc1ccc(N(C(=O)c2snc(C(N)=O)c2N)C(C(=O)NCC2CCCO2)c2ccco2)cc1 (centres undefined) | 17.7 | 79.1* | · | 5.1 | 0.3 | 34.4
CC1CCCC(C)N1/N=C/c1ccc(O)c(O)c1 (centres undefined) | 1.3 | 8.1 | · | 14.6 | 4.8 | 98.6*
CC(C)(C)c1csc(NC(=O)CSC2=NCCS2)n1 | -6.5 | 3.5 | · | 20.7 | -3.2 | 99.3*
Cn1cc(CN2CCC(C(=O)Nc3ccc(Oc4ccccc4F)cc3)CC2)cn1 | -1.9 | 12.3 | · | -1.6 | 2.5 | -15.2
COc1cccc(/C=C2\SC(=S)N(NC(=O)c3ccncc3)C2=O)c1 | 13.9 | -15.1 | -3.0 | 1.8 | -0.5 | 96.4*
COc1ccc(-c2nc(CS(=O)CC(=O)NC3CCCC3)c(C)o2)cc1OC (centres undefined) | 4.8 | -3.5 | · | 6.1 | 5.8 | 99.2*
CNc1cncc(-c2cccc(C(=O)N(C)C)c2)n1 | · | · | · | · | -7.2 | ·
CN1CCc2cc(O)c(O)cc2C(c2ccccc2)C1 (centres undefined) | · | 19.3 | · | 22.0 | 0.3 | ·
COc1ccc(OC)c(S(=O)(=O)N2CCC(C(=O)NC3CC3)CC2)c1 | 6.2 | -4.5 | · | 4.8 | 1.2 | 58.4
SMILES | SUMO HTRF inh | UBC13 inh | RBBP9 inhibitor | PREPL inhibitor | Rin1 Abl inh | ALR inh
CCN(CC)C(=O)CSC(Nc1ccc(F)cc1)=C(C#N)C#N | 19.5 | -19.0 | -12.2 | 7.1 | -2.3 | 98.8*
Cc1cc(Br)cc(C)c1OCCCCN(C)C | 8.1 | 13.9 | -1.5 | -40.7 | 0.8 | 93.2*
CCOC(=O)C1CCN(C(=O)COC(=O)c2ccccc2C(=O)c2ccc(Cl)cc2)CC1 | · | -1.9 | · | 1.1 | 1.7 | 5.8
COc1cccc(NC(=O)CSc2nnc3ccc(-c4ccccn4)nn23)c1 | · | ? | · | · | 0.5 | ·
O=C(C[C@@H]1C/C=C\CC[C@@H](Cc2ccc(F)cc2)C(=O)OC[C@@H]2CCCN2C1=O)N[C@H](CO)Cc1ccccc1 | · | 1.2 | · | 35.1 | 0.6 | ·
O=c1[nH]c(/C=C\c2ccc(O)cc2)nc(O)c1[N+](=O)[O-] | 5.8 | -9.7 | · | 11.2 | -4.6 | 97.2*
CCCNC(=O)C1CC(c2ccccc2C(F)(F)F)=NO1 (centres undefined) | · | -3.1 | · | 0.1 | 3.4 | 1.1
CCN(CC)c1ccc(NC(=O)COC(=O)c2ccc3ccccc3n2)cc1 | -0.6 | -7.2 | -6.3 | 9.2 | 0.2 | 98.9*
